Screens from PubChem BioAssay.
NTR1 ag = NTR1 (human) agonism; P30989; NTR1-U2OS beta-arrestin-GFP spot imaging, agonist mode; activation, % at 20 µM; 0.17% of 330,000 active;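 active = activation at or above 40% of the spot to cytoplasm intensity ratio, with at least 20 cells analyzed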
CAL PDZ FP-1 = CAL PDZ (human) peptide binding inhibition; Q9HD26; purified CAL PDZ, TMR-peptide fluorescence polarization, 1 h; inhibition, % at 24.9 µM; 0.92% of 300,000 active; AID 602252;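 active = mean inhibition of at least 30% with at least half of replicates also reaching 30%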
PKA-R1A activ = PKA-R1A complex activation; PKA-R1A dissociation, Cy5-IP20 fluorescence polarization; scaled: DMSO 0%, 113 µM cGMP 100%; activation, % at 11.4 µM; 0.083% of 340,000 active;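 active = percent activation above the mean of all tested compounds plus 3 SD, cut at about 19% in these data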;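 also: higher means more PKAc released from R1A so a rise in polarization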
dFosB act = activators of mouse delta FosB homodimer. P13346. purified delta FosB, TAMRA-CDK5 oligo fluorescence polarization; percent of positive-control signal above neutral wells. activation, % at 25 µM. 0.99% of 340,000 active;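 active = mean activation above about 17%, with every replicate also reaching it, limit read from the data, passing the limit was not always enough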
CAL PDZ FP-2 = inhibitors of human CAL PDZ peptide binding; Q9HD26; purified CAL PDZ, TMR-peptide fluorescence polarization, 1 h; inhibition, % at 20 µM; 0.02% of 330,000 active; AID 504414;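 active = highest replicate inhibition of at least 40%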
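System: tagged CAL PDZ domain. Schedule: 1 h room-temperature incubation prior to read. Signal: fluorescence polarization (mP). Measure: percent inhibition from loss of millipolarization.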
PKA-R2B act = PKA-R2B complex activation. P22694+P31323. PKA-R2B holoenzyme dissociation, Cy5-IP20 fluorescence polarization; R2B truncated from residue 108, S112A mutant; 0% DMSO only, 100% 113 µM cGMP. activation, % at 11.4 µM. 0.079% of 340,000 active;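 active = activation above a cutoff set at the mean over all compounds plus 3 SD, cut at about 18% in these data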;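 also: higher means more holoenzyme dissociation and a rise in polarization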
Target sequence (P31323 whole entry, looked up, other chains not shown, the tested form may be a part): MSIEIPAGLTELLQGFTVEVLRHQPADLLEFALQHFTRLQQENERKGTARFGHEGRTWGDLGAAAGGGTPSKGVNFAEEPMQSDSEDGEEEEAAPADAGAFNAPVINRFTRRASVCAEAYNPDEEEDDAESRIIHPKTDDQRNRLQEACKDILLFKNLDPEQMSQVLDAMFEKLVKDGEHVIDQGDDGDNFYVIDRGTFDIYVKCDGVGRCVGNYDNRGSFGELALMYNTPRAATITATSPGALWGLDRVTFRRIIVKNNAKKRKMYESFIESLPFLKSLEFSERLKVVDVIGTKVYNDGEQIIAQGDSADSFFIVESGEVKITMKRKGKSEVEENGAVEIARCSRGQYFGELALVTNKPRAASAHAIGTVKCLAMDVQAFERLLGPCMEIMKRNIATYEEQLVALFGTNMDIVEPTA
NTR1 ag conf = NTR1 (human) agonism, confirmed; shares compounds with NTR1 ag; NTR1-U2OS beta-arrestin-GFP translocation imaging; activation, % at 20 µM; 38% of 480 active;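 active = mean activation at 20 µM of at least 40%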
Each line names hits and unclear results; the compound was inactive in the other large screens (follow-up assays come after a bar, where shown); ! = not confirmed by another sample. Sampled rows, rich in hits. Any-hit rate of the full collection: about 2%.

O=C1/C(=C/c2ccncc2)Oc2cc(OS(=O)(=O)c3ccccc3)ccc21	none
CCOC(=O)c1ccc(NC(=O)c2ccc(C)c(S(=O)(=O)N3CCOCC3)c2)cc1	NTR1 ag 52 (no result: CAL PDZ FP-2) | NTR1 ag conf 70
CCOC(=O)c1c(C)[nH]c(C(=O)OCC(=O)Nc2sccc2C(N)=O)c1C	NTR1 ag 44.4, dFosB act 21.8 | NTR1 ag conf 41.0
Oc1ccc(N=Nc2ccccc2)o1	none
Cn1c(SCC(=O)N2CCCCCC2)nc2c(c1=O)SCC2	none
Cc1cccc(CN2CCc3c([nH]c4ccccc34)C2C(C)(C)C)n1 (centres undefined)	none
O=C(Sc1n[nH]c(=O)[nH]c1=O)c1ccccc1	none (no result: NTR1 ag)
O=C(CN(C(=O)c1ccc(Cl)cc1)N1C(=O)C2CCCCC2C1=O)c1ccc(Cl)cc1 (centres undefined)	NTR1 ag 52 (no result: CAL PDZ FP-1) | NTR1 ag conf 47
Oc1ccc(C2=NN(c3ccccc3)C(c3ccc(F)cc3)C2)cc1 (centres undefined)	NTR1 ag 60.7 | NTR1 ag conf inactive
CCn1c(SCc2ccc(Cl)cc2Cl)nc2nc3c(cc2c1=O)CCCC3	NTR1 ag 44 (no result: CAL PDZ FP-2) | NTR1 ag conf inactive
COc1cc(C(CCN2CCCC2)c2c(OC)cc(OC)c3c(-c4ccccc4)cc(=O)oc23)cc(OC)c1OC (centres undefined)	NTR1 ag 41 | NTR1 ag conf inactive
CCOc1ccc2[nH]c3c(N4CCc5ccccc5C4)ncnc3c2c1	NTR1 ag 50 (no result: CAL PDZ FP-1, PKA-R1A activ, dFosB act, CAL PDZ FP-2, PKA-R2B act) | NTR1 ag conf inactive
Cc1cccc(OCC(=O)NCC(=O)N/N=C/c2ccc(O)cc2O)c1	NTR1 ag 40, dFosB act 17 | NTR1 ag conf inactive
O=C(CC1Nc2ccccc2NC1=O)Nc1cc(Cl)cc(Cl)c1 (centres undefined)	NTR1 ag 72.7 (no result: CAL PDZ FP-1) | NTR1 ag conf 53.5
CC1=NNC(=O)/C1=C\c1cn(-c2ccccc2)nc1-c1cccs1	NTR1 ag 83.4 | NTR1 ag conf 95.6
Cc1cc(C(=O)Nc2ccc(Cl)cc2)c(C)n1-c1ccccc1	none (no result: CAL PDZ FP-1, PKA-R1A activ, dFosB act, CAL PDZ FP-2, PKA-R2B act)
COc1cccc(OC)c1C(=O)Oc1ccc2c(c1)O/C(=C\c1ccncc1)C2=O	NTR1 ag 52 | NTR1 ag conf 56
Cc1ccc(S(=O)(=O)N2CCN(C(=O)C3CCN(C(=O)c4ccc(F)cc4)CC3)CC2)c(C)c1	none
Clc1ccc(CN2CCc3c([nH]c4ccccc34)C2)cc1Cl	NTR1 ag 65.1 | NTR1 ag conf inactive
CSCCC(NS(=O)(=O)c1ccc(Cl)cc1)C(=O)OCC(=O)c1c(C)[nH]c2ccccc12 (centres undefined)	NTR1 ag 41.2 | NTR1 ag conf inactive
Cc1ccc(C(=O)OCC(=O)NN2C(=O)NC3(CCC(C)CC3)C2=O)cc1 (centres undefined)	none
CN(C)C(=S)Oc1ccccc1C1SCCS1	none (no result: NTR1 ag, CAL PDZ FP-1, dFosB act, CAL PDZ FP-2)
CCCCCCCCCCOC(=O)Cn1c(COc2ccc(OC)cc2)[n+](C)c2ccccc21	NTR1 ag 49.6, dFosB act 40.4! | NTR1 ag conf 65.3
Cc1ccccc1C(=O)N1CCc2cc(-c3csc(NC(=O)CN4CCCC4)n3)ccc21	NTR1 ag 54.2 | NTR1 ag conf inactive
O=c1/c(=C\c2cccc(O)c2)sc2nc(-c3ccccc3)c(-c3ccccc3)n12	NTR1 ag 46 | NTR1 ag conf 41
O=C(NC(=S)Nc1nc(-c2ccccc2)cs1)c1cccnc1	none
CCOc1cccc(/C=C/c2ccc3cccc(O)c3n2)c1OC	NTR1 ag 79 (no result: CAL PDZ FP-2) | NTR1 ag conf inactive
CC(c1nc2ccccc2c(=O)[nH]1)N1CCN(S(=O)(=O)c2ccc(F)c(Cl)c2)CC1 (centres undefined)	none (no result: NTR1 ag, CAL PDZ FP-1, dFosB act, CAL PDZ FP-2)
Clc1ccc(/C=N/Nc2ncnc3nc[nH]c23)cc1	none
CC(NC1=CC(=O)c2cccnc2C1=O)C(O)c1ccccc1 (centres undefined)	none (no result: NTR1 ag)
COCCN(C(=O)CCC(=O)Nc1nccs1)C(C(=O)NCCC(C)C)c1ccc(OC)cc1 (centres undefined)	none
CC(C)C[C@@H](CO)N(Cc1ccccc1)S(=O)(=O)N(Cc1ccccc1)[C@H](CO)CC(C)C	NTR1 ag 50 | NTR1 ag conf inactive
CCOC(=O)c1c(CSc2ccc(C)cc2)oc2ccc(O)cc12	NTR1 ag 45 | NTR1 ag conf inactive
O=C(Nc1nc(-c2cccs2)cs1)c1ccc([N+](=O)[O-])o1	none
Cc1ccc(O)c(-c2cc(-c3cccc(Br)c3)n[nH]2)c1	NTR1 ag 54, CAL PDZ FP-1 86 | NTR1 ag conf inactive
COc1ccc(CNCC(O)COc2ccc(C(C)(C)c3ccccc3)cc2)cc1 (centres undefined)	NTR1 ag 49.7 | NTR1 ag conf inactive
COC(=O)CCC(C)C1CCC2C3CCC4CC(O)CCC4(C)C3=CC(=O)C12C (centres undefined)	none (no result: NTR1 ag, CAL PDZ FP-1)
CC(C)Nc1ccc(Nc2ccnc3cc4ccccc4cc23)cc1	NTR1 ag 51, dFosB act 68 | NTR1 ag conf 85
Cc1cc(C)c(C)c(S(=O)(=O)N2CCC(C(=O)NCCCN3CCOCC3)CC2)c1C	none
COc1cc(/C=N/NC(=O)c2ccc(N)cc2)ccc1OC(=O)c1cccc(C)c1	none (no result: CAL PDZ FP-1)
COc1cccc(-c2nc(NC(C)C)c3ccccc3n2)c1O	NTR1 ag 64 (no result: CAL PDZ FP-1) | NTR1 ag conf inactive
CC(C)N(Cc1ccccc1)C(=O)CN1C(=O)NC2(CCCC2)C1=O	none
O=C(CC(c1ccccc1)c1cc(Br)ccc1O)NCCN1CCOCC1 (centres undefined)	NTR1 ag 43 | NTR1 ag conf inactive
N#Cc1cc2ccncc2c2ccccc12	none (no result: NTR1 ag, CAL PDZ FP-1, dFosB act, CAL PDZ FP-2)
CSc1ccc(C(=O)Nc2cc(S(=O)(=O)N3CCOCC3)ccc2N2CCOCC2)cc1[N+](=O)[O-]	none (no result: NTR1 ag)
O=C(CN1C(=O)NC2(CCCCCC2)C1=O)Nc1ccc(Cl)cc1Cl	none
N=c1c(-c2nc3ccccc3[nH]2)cc(C(=O)c2cccs2)nn1-c1ccccc1	NTR1 ag 52 (no result: CAL PDZ FP-1) | NTR1 ag conf inactive
